Test results from ChEMBL document CHEMBL3091314, “Synthesis, cytotoxic evaluation and molecular docking study of 2-alkylthio-4-(2,3,4-trimethoxyphenyl)-5-aryl-thiazoles as tubulin polymerization inhibitors” (Bioorg Med Chem, 2013).
Calls of active or inactive are those of the source. No cut-off for these calls is given here.

Tests used:
[1] = test system: HT-29; experiment: Cytotoxicity against human HT-29 cells after 48 hrs by MTT assay; assay type: functional, cell-based; settings: HT-29, 48 h
In short: (§1)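 Cells grown in RPMI-1640 with 10% heat-inactivated FBS, penicillin and streptomycin, seeded at 8000–10,000 viable cells/well and left 48 h to attach. Exposed to 0.001–100 µM compound (DMSO final <0.1%) for 24 or 48 h depending on cell line. MTT (5 mg/ml in PBS) added for 4 h at 37 °C, formazan dissolved in DMSO, absorbance read at 550 nm against 690 nm. Triplicates; IC50 by nonlinear regression, mean ± SD.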

[2] = test system: AGS; experiment: Cytotoxicity against human AGS cells after 48 hrs by MTT assay; assay type: functional, cell-based; in short: as §1
[3] = test system: NIH3T3; experiment: Cytotoxicity against mouse NIH/3T3 cells after 48 hrs by MTT assay; assay type: cell-based; settings: NIH3T3, 48 h; in short: as §1
[4] = test system: MCF7; experiment: Cytotoxicity against human MCF7 cells after 48 hrs by MTT assay; assay type: functional, cell-based; settings: MCF7, 48 h; in short: as §1
[5] = test system: NIH3T3; experiment: Cell cycle arrest in mouse NIH/3T3 cells assessed as accumulation at G0/G1 phase at 25 uM after 24 hrs using propidium iodide staining by flow cytometric analysis (reference value: 39.91%); assay type: cell-based; settings: nih3t3, 24 h
In short: (§2)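 NIH-3T3 cells treated with 25 or 50 µM for 24 h. Collected by centrifugation, fixed in 75% ethanol at 4 °C for 0.5 h, then resuspended in PBS with 0.1% Triton X-100, 10 µg/mL propidium iodide and 100 µg/mL RNase A at 37 °C for 0.5 h. DNA content read on a FACSCalibur flow cytometer. CA-4 (0.05 µM) served as positive control.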

[6] = test system: NIH3T3; experiment: Cell cycle arrest in mouse NIH/3T3 cells assessed as accumulation at G0/G1 phase at 50 uM after 24 hrs using propidium iodide staining by flow cytometric analysis (reference value: 39.91%); assay type: cell-based; settings: nih3t3, 24 h; in short: as §2
[7] = organism: Ovis aries; experiment: Inhibition of sheep brain tubulin polymerization at 10 uM after 15 mins
In short: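 Purified tubulin (12 µM) preincubated 15 min with compound at 10 µM final in PEM buffer (100 mM PIPES pH 6.9, 1 mM MgSO4, 1 mM EGTA), then cooled to 0 °C. GTP added to 1 mM final; assembly started by warming from 0 to 37 °C and followed by absorbance at 350 nm. Duplicate experiments; CA-4 as positive control.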

[8] = test system: NIH3T3; experiment: Cell cycle arrest in mouse NIH/3T3 cells assessed as accumulation at G2/M phase at 25 uM after 24 hrs using propidium iodide staining by flow cytometric analysis (reference value: 35.70%); assay type: cell-based; settings: nih3t3, 24 h; in short: as §2
[9] = test system: NIH3T3; experiment: Cell cycle arrest in mouse NIH/3T3 cells assessed as accumulation at S phase at 25 uM after 24 hrs using propidium iodide staining by flow cytometric analysis (reference value: 24.39%); assay type: cell-based; settings: nih3t3, 24 h; in short: as §2
[10] = test system: NIH3T3; experiment: Cell cycle arrest in mouse NIH/3T3 cells assessed as accumulation at G2/M phase at 50 uM after 24 hrs using propidium iodide staining by flow cytometric analysis (reference value: 35.70%); assay type: cell-based; settings: nih3t3, 24 h; in short: as §2
[11] = test system: NIH3T3; experiment: Cell cycle arrest in mouse NIH/3T3 cells assessed as accumulation at S phase at 50 uM after 24 hrs using propidium iodide staining by flow cytometric analysis (reference value: 24.39%); assay type: cell-based; settings: nih3t3, 24 h; in short: as §2

Row | Structure (SMILES) | IC50 [1] | IC50 [2] | IC50 [3] | IC50 [4] | Activity [5] | Activity [6] | tubulin polymerization inhibition (active/inactive) [7] | Activity [8] | Activity [9] | Activity [10] | Activity [11]
1 | COc1ccc(-c2nc(SC)sc2-c2ccc([N+](=O)[O-])cc2)c(OC)c1OC | 45.3 µM | > 100 µM | > 100 µM |  |  |  |  |  |  |  | 
2 | COc1ccc(-c2nc(SC)sc2-c2ccccc2)c(OC)c1OC | 77.9 µM | 27.2 µM | 22.1 µM |  |  |  |  |  |  |  | 
3 | COc1ccc(-c2nc(SCc3ccccc3)sc2-c2ccccc2)c(OC)c1OC | 46 µM | 38.5 µM | 56.5 µM | 27.3 µM |  |  |  |  |  |  | 
4 | COc1ccc(-c2nc(SC)sc2-c2ccc(F)cc2)c(OC)c1OC | 80.3 µM | 97.8 µM | 42.1 µM |  |  |  |  |  |  |  | 
5 | COc1ccc(-c2nc(SCc3ccccc3)sc2-c2ccc(Cl)cc2)c(OC)c1OC | 8.9 µM | 15.8 µM | 20.5 µM | 12.6 µM | 34.24% | 15.92% | Active | 37.64% | 28.12% | 57.41% | 26.67%
6 | COc1ccc(/C=C\c2cc(OC)c(OC)c(OC)c2)cc1O [COMBRETASTATIN A4] | 1.58 µM | 0.064 µM | 0.097 µM | 0.67 µM |  |  | Active |  |  |  | 
7 | COc1ccc(-c2nc(SC)sc2-c2ccc(Cl)cc2)c(OC)c1OC | > 100 µM | > 100 µM | 95.7 µM |  |  |  |  |  |  |  | 
8 | COc1ccc(-c2nc(SCc3ccccc3)sc2-c2ccc([N+](=O)[O-])cc2)c(OC)c1OC | 33.8 µM | 13.8 µM | 16.3 µM | 11 µM |  |  | Active |  |  |  | 
9 | COc1ccc(-c2nc(SCc3ccccc3)sc2-c2ccc(F)cc2)c(OC)c1OC | 18.5 µM | 18.1 µM | 41.5 µM | 18.5 µM |  |  | Active |  |  |  | 
